Shown are actives, neighbours in structure and some others; about 1.5% of the full set was active somewhere.
dFosB act-1 = enhances mouse delta FosB homodimer DNA binding; purified delta FosB, TAMRA-CDK5 oligo fluorescence polarization; percent of positive-control signal above neutral wells; P13346; activation, % at 25 µM; 340,000 tested, 0.99% active;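 active means mean activation above about 17%, with every replicate also reaching it, limit read from the data, passing the limit was not always enough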
Target sequence (P13346 whole entry, looked up): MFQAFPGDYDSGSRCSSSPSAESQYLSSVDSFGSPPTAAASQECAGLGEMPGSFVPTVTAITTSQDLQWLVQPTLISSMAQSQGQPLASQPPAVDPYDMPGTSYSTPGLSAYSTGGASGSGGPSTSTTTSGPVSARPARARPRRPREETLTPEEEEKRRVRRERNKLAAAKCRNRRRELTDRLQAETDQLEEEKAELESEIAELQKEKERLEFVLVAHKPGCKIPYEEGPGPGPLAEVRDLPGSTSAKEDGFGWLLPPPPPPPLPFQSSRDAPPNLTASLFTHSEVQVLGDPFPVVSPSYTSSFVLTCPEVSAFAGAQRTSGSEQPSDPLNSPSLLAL
S100A4 inh HTS = blocks human S100A4 binding to myosin IIA peptide. 360,000 tested, 0.14% active. inhibition, % at 10.7 µM. P26447. S100A4/TAMRA-MyoIIA peptide fluorescence polarization;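 active means mean inhibition of at least 70% across replicates, with every replicate also reaching that level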
Target sequence (P26447 whole entry, looked up): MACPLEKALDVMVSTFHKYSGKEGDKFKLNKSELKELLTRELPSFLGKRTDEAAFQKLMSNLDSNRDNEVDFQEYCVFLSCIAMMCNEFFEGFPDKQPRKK
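System – human S100A4 monomer protein, biochemical binding assay · Buffer or medium – Calcium-containing HEPES buffer, pH 7.2 · Timing – 5 min between mix addition and reading · Also added – TAMRA-labelled myosin IIA heavy-chain peptide probe, 5 nM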
AF4-AF9 inh = MLL-AF4/AF9 protein interaction inhibition. P42568. AlphaScreen, biotin-AF4 peptide binding to FLAG-AF9. AID 651704. 350,000 tested, 0.47% active. inhibition, % at 10 µM;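 active means every replicate reaching a set inhibition limit, whatever the replicate mean, cut at about 25% in these data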;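 further: 0% = plate neutral control median and 100% = total signal loss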
RAD52 inh = blocks human RAD52 DNA annealing; P43351; recombinant RAD52 DNA annealing, FRET fluorescence; inhibition, % at 18.7 µM; 360,000 tested, 0.46% active; AID 651710;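 active means every replicate showing at least 50% inhibition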
RAD54 branch = RAD54 (human) branch migration inhibition; Q92698; RAD54 Holliday junction branch migration, FAM/BHQ fluorescence; inhibition, % at 10.4 µM; 360,000 tested, 0.14% active; AID 602329;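 active means mean normalized replicate activity at least 40 and at least half of replicates scoring 40 or more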;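 further: 0% = median of neutral control wells and 100% = median of positive control wells; inhibitors cause a drop in the FAM fluorescence signal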
dFosB act-2 = activators of mouse delta FosB homodimer DNA binding | shares compounds with dFosB act-1 | purified delta FosB, TAMRA-CDK5 oligo fluorescence polarization; normalised: neutral wells 0, positive control 100 | activation, % at 24.9 µM | 2,400 tested, under 10 active | AID 588690;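 active means highest replicate activation at or above 34% and every replicate reaching that threshold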;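 further: higher polarization means more probe DNA bound by delta FosB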
Numbers without * were called inactive.

Screening NS(=O)(=O)c1ccc(NC(=O)/C=C/c2cn(-c3ccccc3)nc2-c2cccc(Cl)c2)cc1 returned dFosB act-1 142*, S100A4 inh HTS 9, AF4-AF9 inh -1, RAD52 inh -46 and dFosB act-2 2.
`COc1ccc(N(C(=O)c2snc(C(N)=O)c2N)C(C(=O)NC2CCCC2)c2ccc(F)cc2)c(OC)c1` (stereo unspecified) gave dFosB act-1 32*, S100A4 inh HTS -3, AF4-AF9 inh -6, RAD52 inh 3, RAD54 branch 10 and dFosB act-2 -7.
`O=C(N/N=C/c1cccc(O)c1)c1ccc(COc2cccc3cccnc23)cc1` gave dFosB act-1 33*, S100A4 inh HTS -6, AF4-AF9 inh 0, RAD52 inh -28 and dFosB act-2 0.
For CCN(CC)C(=O)Cn1c(=O)n(-c2ccc(CC(=O)NCc3ccccc3)cc2)c(=O)c2sccc21 the results were dFosB act-1 -11, S100A4 inh HTS -3, AF4-AF9 inh -4, RAD52 inh -6 and RAD54 branch -3.
For Cc1cccc(C(=O)Nc2ccc(C(=O)/C=C/c3cccnc3)cc2)c1 the results were dFosB act-1 -3 and RAD54 branch 3.
Screening CC(C)C#Cc1ccc2c(c1)O[C@H](CN(C)C(=O)c1cccnc1)[C@@H](C)CN([C@@H](C)CO)S2(=O)=O returned S100A4 inh HTS 16, AF4-AF9 inh 3, RAD52 inh 10 and RAD54 branch 5.
Screening Cc1nc(NC(=O)CSc2ccc(-c3nc4ccccc4[nH]3)cn2)sc1C returned dFosB act-1 47* and dFosB act-2 2.
`O=C(Nc1ccc(Cl)cc1)c1ccc(OC2CSC2)cc1` gave dFosB act-1 21*, S100A4 inh HTS 1, AF4-AF9 inh -4, RAD52 inh -24 and dFosB act-2 6.
COc1ccc(-n2nc(C(=O)NCC(=O)Nc3cccc(Cl)c3)c3ccccc3c2=O)cc1 was read as dFosB act-1 39*, S100A4 inh HTS -3, AF4-AF9 inh -1, RAD52 inh -10, RAD54 branch 3 and dFosB act-2 5.
`COc1ccc(CCNC(=O)c2cc(-c3ccco3)nc3ccccc23)cc1` gave S100A4 inh HTS inconclusive, AF4-AF9 inh -2 and RAD52 inh 2.
`COc1cccc(-c2cc(C(=O)Nc3cccnc3Cl)no2)c1` gave dFosB act-1 31*, S100A4 inh HTS -1, AF4-AF9 inh -2, RAD52 inh -5, RAD54 branch 16 and dFosB act-2 -2.
`Nc1nonc1-c1nc2ccccc2n1CC(=O)N/N=C\c1ccc(-c2ccc(Cl)cc2)o1` gave dFosB act-1 35*, RAD54 branch -2 and dFosB act-2 -7.
For Cc1ccc(C(=O)OCC(=O)Nc2ccc3c(c2)OCCO3)cc1C the results were dFosB act-1 22*, S100A4 inh HTS -1, AF4-AF9 inh -1, RAD52 inh -1, RAD54 branch 10 and dFosB act-2 -14.
Screening O=C(C[C@@H]1C=C[C@H](NS(=O)(=O)c2ccccc2)[C@H](CO)O1)NCc1ccccc1F returned S100A4 inh HTS 1, AF4-AF9 inh -4, RAD52 inh 16 and RAD54 branch -2.
Cc1ccc(C(=O)NC(=S)Nc2ccc3[nH]c(=O)[nH]c3c2)c(C)c1 was read as dFosB act-1 28*, S100A4 inh HTS 1, AF4-AF9 inh -3, RAD52 inh -4 and dFosB act-2 7.
For CCSC1=C(C#N)C(c2cccc(Br)c2)CC(=O)N1 (stereo unspecified) the results were dFosB act-1 1, S100A4 inh HTS -2, AF4-AF9 inh -33, RAD52 inh -13 and RAD54 branch -11.
`COc1ccc(-c2ccc3c(c2)[C@@H]2[C@@H](CCN2C(=O)NC2CCCCC2)[C@H](CO)N3C)cc1` gave S100A4 inh HTS 6, AF4-AF9 inh 16, RAD52 inh -3 and RAD54 branch 9.
For O=C(NNC(=O)c1cccc(S(=O)(=O)N2CCN(c3ccccc3)CC2)c1)c1ccc(Cl)cc1 the results were dFosB act-1 58* and dFosB act-2 1.
COc1ccc(-c2ccc(/C=N/NC(=O)c3cccnc3)o2)c([N+](=O)[O-])c1 was read as dFosB act-1 50*, RAD54 branch 9 and dFosB act-2 -1.
For Cc1ccccc1-c1cnc2c(c1)C(=O)N([C@H](C)CO)C[C@@H](C)[C@@H](CN(C)C(=O)c1ccncc1)O2 the results were S100A4 inh HTS -3, AF4-AF9 inh -5, RAD52 inh 2 and RAD54 branch 4.
Screening COc1ccc(C(CCN2CCN(c3ccccc3)CC2)c2c(OC)cc(OC)c3c(-c4ccccc4)cc(=O)oc23)cc1 (stereo unspecified) returned dFosB act-1 20*, S100A4 inh HTS 2, AF4-AF9 inh 5, RAD52 inh 4, RAD54 branch 8 and dFosB act-2 2.
Screening CC(NC(=O)COC(=O)c1cc2ccccc2cc1O)c1ccccc1 (stereo unspecified) returned dFosB act-1 24*, S100A4 inh HTS -2, AF4-AF9 inh 0, RAD52 inh -12, RAD54 branch 5 and dFosB act-2 1.
COc1ccc(S(=O)(=O)N(C)C[C@H]2Oc3c(NC(=O)Nc4ccc(C(F)(F)F)cc4)cccc3C(=O)N([C@H](C)CO)C[C@@H]2C)cc1 was read as dFosB act-1 66*, S100A4 inh HTS -4, AF4-AF9 inh 0, RAD52 inh -5, RAD54 branch -1 and dFosB act-2 0.
O=C(Nc1ccc2c(c1)C(=O)NC2=O)c1ccccc1Cl was read as dFosB act-1 2, S100A4 inh HTS 5, AF4-AF9 inh -2, RAD52 inh -1 and RAD54 branch -10.
Screening CC(C)NC(=O)Nc1ccc2c(c1)C(=O)N([C@@H](C)CO)C[C@H](C)[C@H](CN(C)S(=O)(=O)c1cn(C)cn1)OCCCC[C@H](C)O2 returned S100A4 inh HTS -7, AF4-AF9 inh -1, RAD52 inh 0 and RAD54 branch 3.
Screening O=C(Nc1nc(-c2nc3ccccc3s2)cs1)c1ccc(S(=O)(=O)N2CCOCC2)cc1 returned dFosB act-1 33*, RAD54 branch 1 and dFosB act-2 5.
Screening COc1ccccc1CNC(=O)C[C@H]1C[C@@H]2c3cc(NC(=O)CN(C)C)ccc3O[C@@H]2[C@@H](CO)O1 returned S100A4 inh HTS -12, AF4-AF9 inh 0, RAD52 inh 2 and RAD54 branch 0.
For O=C1Cc2cccc(=O)c(O)c2C(=O)O1 the results were S100A4 inh HTS 0, AF4-AF9 inh -4, RAD52 inh -16 and RAD54 branch 0.

Source: PubChem BioAssay (Broad Institute)
